# Activity calls are given as the source filed them.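 How the source made its calls, unless noted: active means NADPH fluorescence slope more negative than the mean of all samples by about 3 SD, 99.7% confidence; inactive means the rest.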
# Tests used:
# [1] = inhibitors of TNFa-induced NFkB p65 translocation, primary screen, imaging, HUVEC, MLSMR starter and 10KST1 sets (AID 438;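 active means inhibition above 20% together with a positive visual image hit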;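 further: compound added about 3h40 before a 20 min TNFalpha stimulation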;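 on inhibition: signal is the nuclear over cytoplasmic p65 intensity ratio per well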); conditions: HUVEC TNFa-induced p65 nuclear translocation; cell count: measured here: nuclei count (cytotoxicity indicator), at 2.08 µM; inhibition: at 2 µM, stronger effect = higher value, 0% TNFa-plus-vehicle, 100% no-TNFa wells
# [2] = inhibitors of E-selectin induction by TNFa, primary screen, imaging, HUVEC, immunofluorescence, MLSMR starter and 10KST1 sets (AID 487;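 active means visually confirmed hit in the image check and inhibition above 20%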;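 on inhibition: signal is fraction of cell area covered by stained E-selectin grains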;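 on nuclei count: 100% = median nuclei count of all wells on the same plate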); conditions: HUVEC TNFalpha-induced E-selectin immunofluorescence imaging, at 2 µM; inhibition: stronger effect = higher value; nuclei count: measured here: cell number, toxicity
# [3] = DUSP6 inhibitors restoring Erk phosphorylation by chemical complementation, primary imaging in DUSP6-transfected HeLa (AID 609;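 active means compounds giving at least 50% inhibition in the cell-based MKP-3 phosphatase rescue imaging test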;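 on inhibition: phospho-Erk level distribution per well compared with pooled transfected vehicle control wells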); conditions: HeLa MKP-3 transfected, phospho-Erk imaging KS statistic, at 10 µM, cells stimulated with TPA for 15 min
# [4] = molecular target: Dual specificity protein phosphatase 6 (Homo sapiens) (UniProt Q16828); experiment: as above; conditions: HeLa MKP-3 transfected, phospho-Erk imaging KS statistic; at 10 µM; stronger effect = higher value; cells stimulated with TPA for 15 min
# Sequence of Dual specificity protein phosphatase 6 (Homo sapiens) (Q16828 whole entry, looked up): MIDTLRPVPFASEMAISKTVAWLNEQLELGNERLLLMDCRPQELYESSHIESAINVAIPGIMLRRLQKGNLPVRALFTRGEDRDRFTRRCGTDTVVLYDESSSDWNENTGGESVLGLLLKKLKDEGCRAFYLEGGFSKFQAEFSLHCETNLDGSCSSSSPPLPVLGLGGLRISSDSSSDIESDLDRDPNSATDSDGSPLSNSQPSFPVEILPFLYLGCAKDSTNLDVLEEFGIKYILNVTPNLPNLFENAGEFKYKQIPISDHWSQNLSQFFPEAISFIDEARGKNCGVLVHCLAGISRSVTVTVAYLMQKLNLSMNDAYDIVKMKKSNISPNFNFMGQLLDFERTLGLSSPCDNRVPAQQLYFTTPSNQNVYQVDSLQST
# [5] = molecular target: Voltage-gated potassium channel subunit beta-2 (Rattus norvegicus) (UniProt P62483); experiment: KvBeta enzyme negative modulators, primary screen, biochemical, NADPH fluorescence (AID 622;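 active means fluorescence slope higher than the sample average by over 3 SD, cut at about -0.22 in these data, passing the limit was not always enough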;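 further: slope of raw intensity against log time taken from 70 to 1610 s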); conditions: recombinant KvBeta, 4-cyanobenzaldehyde reduction, at 10 µM, stronger effect = higher value
# Sequence of Voltage-gated potassium channel subunit beta-2 (Rattus norvegicus) (P62483 whole entry, looked up): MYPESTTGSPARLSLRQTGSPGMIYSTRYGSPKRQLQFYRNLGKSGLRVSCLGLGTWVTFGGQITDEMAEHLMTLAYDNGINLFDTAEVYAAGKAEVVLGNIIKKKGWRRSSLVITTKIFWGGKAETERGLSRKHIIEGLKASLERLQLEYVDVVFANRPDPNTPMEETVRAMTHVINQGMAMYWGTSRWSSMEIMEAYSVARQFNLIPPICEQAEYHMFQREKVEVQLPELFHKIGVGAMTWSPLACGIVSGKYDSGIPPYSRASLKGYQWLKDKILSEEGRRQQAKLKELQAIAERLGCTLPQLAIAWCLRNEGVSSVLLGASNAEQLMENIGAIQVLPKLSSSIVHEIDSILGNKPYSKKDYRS
# [6] = molecular target: Voltage-gated potassium channel subunit beta-2 (Rattus norvegicus) (UniProt P62483); experiment: KvBeta positive modulators, primary screen, biochemical, NADPH fluorescence (AID 623); conditions: Recombinant KvBeta, NADPH fluorescence decrease slope, 10 min; at 10 µM; stronger effect = lower value;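 further: fluorescence intensity change per second fitted from 20 to 320 s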
# [7] = molecular target: Alpha-2C adrenergic receptor (Homo sapiens) (UniProt P18825); experiment: modulators of alpha2C/GIRK thallium flux, primary screen, cell-based, HEK293 alpha2C/GIRK1/2 (AID 624;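 active means fluorescence slope after compound addition differing from the mean of all screened samples at 99.7% confidence, in either direction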;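 further: slope of fluorescence ratio to pre-addition baseline per second over 15 to 24 s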); conditions: thallium flux BTC fluorescence, at 10 µM, actives lie on both sides
# Sequence of Alpha-2C adrenergic receptor (Homo sapiens) (P18825 whole entry, looked up): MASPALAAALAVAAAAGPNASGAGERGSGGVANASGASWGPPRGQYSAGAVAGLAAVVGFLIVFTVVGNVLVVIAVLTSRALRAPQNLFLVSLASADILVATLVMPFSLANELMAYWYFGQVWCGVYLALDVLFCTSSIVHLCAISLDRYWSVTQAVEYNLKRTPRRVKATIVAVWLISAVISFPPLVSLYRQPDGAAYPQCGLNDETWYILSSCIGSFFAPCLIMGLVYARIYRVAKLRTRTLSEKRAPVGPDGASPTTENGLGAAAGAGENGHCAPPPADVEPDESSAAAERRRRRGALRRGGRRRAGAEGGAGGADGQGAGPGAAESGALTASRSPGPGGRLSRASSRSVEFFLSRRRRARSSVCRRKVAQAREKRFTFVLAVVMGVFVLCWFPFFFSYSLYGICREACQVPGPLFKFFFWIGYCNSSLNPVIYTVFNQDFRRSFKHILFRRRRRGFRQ
# [8] = inhibitors of larval lipid processing in zebrafish, primary screen, whole organism, PED6 fluorescence, gall bladder and intestine (AID 686;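 active means a full or partial loss of lipid-probe fluorescence in the fish gall bladder, intestine or both, judged by eye; inactive means no fluorescence loss, or compound toxic to the fish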;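 further: larvae 5 to 7 days old with five fish per well; signal comes from phospholipase A2 cleavage of quenched PED6 carried via bile; overnight exposure to compound and PED6 before scoring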); conditions: Zebrafish larvae PED6 lipid processing, fluorescence scoring; screened at 20 µM (by protocol)
# Summary of the method: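 Test system – live zebrafish larvae aged 5-7 days, whole organism · Buffer or medium – E3 fish medium · Reagent – quenched phospholipase substrate PED6, 100 nM final, ingested by larvae · Doses – 20 µM single dose · Incubation – overnight compound and PED6 incubation · Technique – visual fluorescence microscopy scoring of gall bladder, gut · Read-out basis – visual per-well fluorescence inhibition score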
# [9] = inhibitors of Chlamydomonas gravitaxis, primary screen, whole organism, Chlamydomonas reinhardtii, WT vs cilia-less mutant, absorbance, 96-well (AID 463189;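 active means inhibition at or above 50% relative to wild type and mutant plate controls; inactive means inhibition below 50%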;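 further: 0% = wild type cc124 cells in DMSO and 100% = ciliumless bld1 mutant cells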); conditions: OD600 absorbance, 2 days, at 10 µM, stronger effect = higher value
# [10] = measured here: cell density z-score
# [11] = measured here: nuclear c-Myc green intensity z-score
# [12] = measured here: nuclear pErk red intensity z-score, stronger effect = higher value
Compound,cell count [1],inhibition [1],inhibition [2],nuclei count [2] [%],"z-score [3, 10]","z-score [3, 11]","z-score [3, 12]",inhibition [4],fluorescence slope [5],NADPH fluorescence slope [6],slope [7],outcome [8],inhibition [9]
CCN(CC)c1ccc2cc(C(=O)Nc3ccccn3)c(=O)oc2c1,384,-12% (inactive),0.4% (inactive),80.2,-0.204,0.482,0.701,-2.07% (inactive),-0.433 (inactive),-2.6e-05 (inactive),0 (inactive),inactive,20.3% (inactive)
COc1ccc(Oc2nc3c(c(=O)n(C)c(=O)n3C)n2Cc2cccc(OC)c2)cc1,468,-1.9% (inactive),-260% (inactive),162,1.97,-0.65,-2.21,26% (inactive),-0.295 (inactive),-1.2e-05 (inactive),0.00507 (inactive),inactive,31.4% (inactive)
CC(=O)OCc1c(COC(C)=O)[n+](=O)c2ccccc2n1[O-],523,-7% (inactive),-114% (inactive),156,0.0201,-0.163,-0.453,2.46% (inactive),-0.322 (inactive),1.5e-05 (inactive),0.00492 (inactive),inactive,17% (inactive)
C=CCOc1nc2c(c(=O)n(C)c(=O)n2C)n1Cc1ccc(Cl)cc1,659,7.6% (inactive),-11.6% (inactive),137,-0.719,0.0983,0.628,27.5% (inactive),-0.516 (inactive),-0.000102 (inactive),0.00536 (inactive),inactive,4.31% (inactive)
CSc1nc(N2CCCC2)c2c(c1C#N)CC(C)(C)OC2,568,-4.5% (inactive),-28.5% (inactive),171,0.89,-1.74,0.374,5.65% (inactive),-0.314 (inactive),8.2e-06 (inactive),0.00565 (inactive),inactive,10.3% (inactive)
O=c1c(F)cn(C2CCCO2)c(=O)n1Cc1ccccc1Cl (stereo unspecified),614,1.6% (inactive),11.4% (inactive),203,0.269,0.415,0.187,0.671% (inactive),-0.534 (inactive),-7.3e-05 (inactive),0.00591 (inactive),inactive,4.11% (inactive)
Nc1nonc1-c1noc(-c2ccccc2)n1,480,-3.5% (inactive),-26.8% (inactive),122,0.154,1.08,-0.0551,13.2% (inactive),-0.516 (inactive),-3.2e-05 (inactive),0.00533 (inactive),inactive,33.2% (inactive)
N#CC1=C(N)N2C(=C(C#N)C1c1ccccc1)Sc1ccccc12 (stereo unspecified),653,-14.8% (inactive),9.7% (inactive),116,1.49,-0.461,-0.35,17.7% (inactive),-0.452 (inactive),-9.4e-06 (inactive),0.0107 (inactive),inactive,44.9% (inactive)
C=CCn1c(SCC(=O)OC)nc2sc3c(c2c1=O)CCN(C)C3,489,5.2% (inactive),-55.9% (inactive),177,0.349,0.211,-0.762,1.48% (inactive),-0.234 (inactive),-1.8e-05 (inactive),0.00333 (inactive),inactive,-3.61% (inactive)
O=C1CCC(=O)N1c1nc2nc(-c3ccccc3)cc(-c3ccccc3)n2n1,360,-6.9% (inactive),-15.6% (inactive),91,-0.411,1.12,0.232,5.42% (inactive),-0.467 (inactive),-3e-05 (inactive),0.00473 (inactive),inactive,46.1% (inactive)
Cc1c(-c2cccs2)[n+](=O)c2c(n1[O-])CCCC2,431,-16.7% (inactive),-128% (inactive),164,1.59,-0.562,-0.0919,15% (inactive),-0.419 (inactive),-1.1e-05 (inactive),0.0072 (inactive),inactive,15.1% (inactive)
COc1nc(NS(=O)(=O)c2ccc(C)cc2)nc(C)c1Cl,718,3.9% (inactive),-62.9% (inactive),170,-1.13,1.46,-0.341,1.48% (inactive),-0.346 (inactive),-3.1e-05 (inactive),0.00526 (inactive),inactive,-6.39% (inactive)

# Source: PubChem BioAssay
